The nature of data set [1]: Inhibition of farnesyl transferase. Put shortly:
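FTase (50 ng) was incubated with 500 nM [³H]FPP and 1 μM recombinant H-Ras substrate for 10 min at 30°C, with or without drug. Protein was precipitated and glass-fibre filtered, and incorporated radiolabelled isoprenoid was counted by scintillation. Values are the mean of triplicate determinations.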

Data set [2] is described as follows: Toxicity in mouse fibroblast cells assessed as accumulation of prelamin A at 20 uM after 48 hrs by Western blot. Type of data set: cell-based. Put shortly: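 Mouse fibroblasts were exposed 48 h to drug (20 μM), FTI (5 μM) or DMSO. Prelamin A was detected on Western blots of cell extracts.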
A general note: In western blotting, separated proteins are transferred to a membrane and probed.

For data set [3], the system named is HeLa. Put plainly: Toxicity in human HeLa cells transfected with GFP-prelamin A construct assessed as accumulation of uncleaved protein at 20 uM by Western blot. Type of data set: cell-based. Put shortly:
(§1)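 Cells were transiently transfected at 80% confluency with a GFP fused to the C-terminal 118 aa of prelamin A. Four hours later, the medium was changed to MEM/10% FBS and drug was added for 18 h (overnight). Uncleaved and cleaved fusion protein were resolved on Western blots probed with anti-GFP and anti-prelamin A antibodies.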

The test system of data set [4] is Fibroblast. Kind of data set: Effect on HDJ2 farnesylation in mouse fibroblast cells at 20 uM after 24 hrs by Western blot. Type of data set: functional, cell-based. The essentials:
(§2)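 Wild-type fibroblasts exposed 24 h to drug (20 μM) or DMSO vehicle, with GGTI-298 (15 μM) and FTI (5 μM) run alongside. Isoprenylation was judged by band mobility on Western blots. HDJ-2 extracts were resolved on 15% acrylamide/0.08% bisacrylamide SDS/PAGE; Rap1A was probed with anti-Rap1A and anti-Rap1 antibodies.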

Data set [5] has as its system Fibroblast. Kind of data set: Effect on Rap1A isoprenylation in mouse fibroblast cells at 20 uM after 24 hrs by Western blot. Type of data set: functional, cell-based. The essentials:
as §2

Data set [6] has as its target Protein-S-isoprenylcysteine O-methyltransferase (Homo sapiens) (UniProt O60725). Kind of data set: Inhibition of human ICMT expressed in yeast assessed as methylation of N-acetyl-farnesylcysteine.
The target in data set [7] is T1, CAAX prenyl protease 2 (Mus musculus) (UniProt P57791).
T1 sequence (whole entry): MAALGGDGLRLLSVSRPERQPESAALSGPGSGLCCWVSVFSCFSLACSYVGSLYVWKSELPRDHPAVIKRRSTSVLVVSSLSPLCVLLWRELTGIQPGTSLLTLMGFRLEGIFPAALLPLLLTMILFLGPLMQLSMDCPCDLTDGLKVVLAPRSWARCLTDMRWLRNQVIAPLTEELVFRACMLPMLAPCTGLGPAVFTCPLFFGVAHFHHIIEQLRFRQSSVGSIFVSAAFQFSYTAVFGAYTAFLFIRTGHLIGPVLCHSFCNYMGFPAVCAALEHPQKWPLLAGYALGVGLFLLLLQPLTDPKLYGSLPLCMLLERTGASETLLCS
Kind of data set: Inhibition of mouse RCE1 expressed in delta ste24 delta rce1 yeast. The essentials: (§3)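 Coupled endoproteolysis/methylation assay. Δste24Δrce1 yeast membranes overexpressing mouse ZMPSTE24 or RCE1 (5 μg) plus CH2733 Ste14p membranes (8 μg) were incubated with farnesylated 15-mer a-factor peptide (5 μM for ZMPSTE24, 25 μM for RCE1) and 20 μM [¹⁴C]SAM in 100 mM Tris·HCl pH 7.5 for 30 min at 30°C. Reactions were stopped with NaOH/SDS, and base-releasable [¹⁴C]methanol was measured by vapor diffusion. IC50 values were fitted.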

The target in data set [8] is T2, CAAX prenyl protease 1 homolog (Mus musculus, UniProt Q80W54).
T2 sequence (Q80W54 whole entry): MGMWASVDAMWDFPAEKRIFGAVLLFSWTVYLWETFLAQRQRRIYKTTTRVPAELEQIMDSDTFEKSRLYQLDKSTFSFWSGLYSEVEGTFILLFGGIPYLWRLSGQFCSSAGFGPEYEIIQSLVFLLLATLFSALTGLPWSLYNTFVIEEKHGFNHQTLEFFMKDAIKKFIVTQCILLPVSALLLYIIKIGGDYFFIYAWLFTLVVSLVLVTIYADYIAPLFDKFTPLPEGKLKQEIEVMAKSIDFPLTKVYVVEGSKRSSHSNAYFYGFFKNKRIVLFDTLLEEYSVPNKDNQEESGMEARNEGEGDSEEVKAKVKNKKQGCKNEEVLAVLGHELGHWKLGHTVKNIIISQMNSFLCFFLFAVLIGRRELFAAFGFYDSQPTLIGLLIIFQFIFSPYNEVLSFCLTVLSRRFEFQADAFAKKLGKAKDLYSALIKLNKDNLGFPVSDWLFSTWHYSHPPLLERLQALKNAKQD
Put plainly: Inhibition of mouse ZMPSTE24 expressed n delta ste24 delta rce1 yeast. Put shortly:
as §3

In data set [9] the test system is Fibroblast. Put plainly: Effect on change in ZMPSTE24 mRNA expression level in mouse fibroblasts at 20 uM after 10 days by PCR. The data set is classed as functional, cell-based.
The test system of data set [10] is Fibroblast. Put plainly: Effect on change in ZMPSTE24 protein level in mouse fibroblasts at 20 uM after 10 days by Western blot. Type of data set: functional, cell-based.
Data set [11] is described as follows: Toxicity in RCE1 deficient mouse fibroblast cells assessed as accumulation of prelamin A at 20 uM after 24 hrs by Western blot. The data set is classed as cell-based. The essentials: (§4)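 Rce1−/− or Icmt−/− mouse embryonic fibroblasts were treated 24 h with drug (20 μM) or DMSO, with FTI (5 μM) as a comparator. Extracts were run on 4–12% Bis-Tris gels and Western blotted for lamin A/C and prelamin A, using antiserum "b", which recognises both farnesylated and nonfarnesylated forms.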

The nature of data set [12]: Toxicity in human AG08470 cells assessed as accumulation of prelamin A at 20 uM after 10 days by Western blot. Type of data set: cell-based. The following applies: 240 h. Put shortly:
(§5)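 WT human fibroblasts were cultured in MEM or DMEM with 10% FBS at 37°C, 5% CO₂, then treated 10 days with drug (20 μM), FTI (5 μM) or DMSO. Western blots were probed for lamin A/C, prelamin A antisera "a" (nonfarnesylated only) and "b", and actin. Prelamin A was quantified by image analysis relative to lamin C and to mature lamin A.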

Data set [13] in a line: Toxicity in human AG07095 cells assessed as accumulation of prelamin A at 20 uM after 10 days by Western blot. The data set is classed as cell-based. The following applies: 240 h. Put shortly: as §5
Data set [14] is described as follows: Toxicity in ICMT deficient mouse fibroblast cells assessed as accumulation of prelamin A at 20 uM after 24 hrs by Western blot. The data set is classed as cell-based. Put shortly:
as §4

A short description of data set [15]: Toxicity in mouse fibroblast cells assessed as accumulation of prelamin A at 20 uM after 10 days by Western blot. The following applies: 240 h. The data set is classed as cell-based. The essentials:
(§6)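 WT mouse fibroblasts were treated 10 days with drug (NVP at 200 and 400 μM; STV at 20 and 40 μM; LPV at 20 μM) or DMSO vehicle. Prelamin A accumulation was assessed on Western blots of cell extracts.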

Data set [16] relates to HEK293. Put plainly: Toxicity in HEK293 cells transfected with GFP-prelamin A construct assessed as accumulation of uncleaved protein at 20 uM by Western blot. The data set is classed as cell-based. The following applies: human, hek293, 20 µM. The essentials:
as §1

Data set [17] can be described thus: Toxicity in mouse fibroblast cells assessed as accumulation of prelamin A at 200 uM after 10 days by Western blot. Type of data set: cell-based. The following applies: 240 h. The essentials: (§7)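 Wild-type mouse fibroblasts were grown at 37 °C in 5% CO₂ in MEM or DMEM with 10% FBS, 2 mM L-glutamine and vitamin/amino acid supplements. Cells were exposed for 10 days to drug (200 mM DMSO stock) or DMSO vehicle. Extracts were run on 4–12% Bis-Tris gels and immunoblotted for lamin A/C, prelamin A (antiserum "b", 1:4,000) and actin.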

The nature of data set [18]: Toxicity in mouse fibroblast cells assessed as accumulation of prelamin A at 400 uM after 10 days by Western blot. Type of data set: cell-based. The following applies: 240 h. The essentials:
as §7

The nature of data set [19]: Toxicity in mouse fibroblast cells assessed as accumulation of prelamin A at 40 uM after 10 days by Western blot. The data set is classed as cell-based. The following applies: 240 h. Put shortly: as §6
In data set [20] the test system is HEK293. Put plainly: Toxicity in HEK293 cells transfected with GFP-prelamin A construct assessed as accumulation of uncleaved protein by Western blot. The following applies: human.

Active and inactive are the calls of the source. The calls are words filed in the database; no cut-off is given here.

Sequence of Protein-S-isoprenylcysteine O-methyltransferase (Homo sapiens) (O60725 whole entry): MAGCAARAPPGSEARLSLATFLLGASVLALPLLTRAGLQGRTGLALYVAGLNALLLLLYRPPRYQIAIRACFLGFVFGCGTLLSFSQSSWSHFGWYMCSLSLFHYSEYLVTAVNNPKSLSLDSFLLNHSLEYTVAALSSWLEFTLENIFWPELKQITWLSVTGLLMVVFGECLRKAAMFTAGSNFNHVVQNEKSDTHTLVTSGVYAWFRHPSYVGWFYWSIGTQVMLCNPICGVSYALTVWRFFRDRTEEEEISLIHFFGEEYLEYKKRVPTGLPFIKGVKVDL

Consider `COC(=O)N[C@H](C(=O)N[C@@H](Cc1ccccc1)[C@@H](O)CN(Cc1ccc(-c2ccccn2)cc1)NC(=O)[C@@H](NC(=O)OC)C(C)(C)C)C(C)(C)C` [ATAZANAVIR], for which, in data set [1], the result was inactive. Moreover, the Activity result in [2] and in data set [3] was “Toxic” each time.
For `Cc1cccc(C)c1OCC(=O)N[C@@H](Cc1ccccc1)[C@@H](O)C[C@H](Cc1ccccc1)NC(=O)[C@H](C(C)C)N1CCCNC1=O` [LOPINAVIR], the outcome in data set [4], in data set [5], in data set [1], in data set [6], in data set [7] and in [9] was inactive. In addition, the result in data set [10] was inactive. The IC50 – broadly, the point on the concentration scale where inhibition reaches its midpoint – in data set [8] amounted to 18.4 µM. Moreover, the Activity result in data set [11], in data set [12], in [13], in data set [2], in data set [14] and in data set [15] was “Toxic” in each case. The Activity entry in data set [3] and in [16] was “Toxic” each time.
For `Cc1ccnc2c1NC(=O)c1cccnc1N2C1CC1` [NEVIRAPINE], the Activity result in data set [17], in data set [18] and in data set [3] was “Non-toxic” throughout.
As to `Cc1cn([C@H]2C=C[C@@H](CO)O2)c(=O)[nH]c1=O` [STAVUDINE], the Activity result in data set [15], in data set [19] and in [3] was “Non-toxic” each time.
As for `CCC[C@@]1(CCc2ccccc2)CC(O)=C([C@H](CC)c2cccc(NS(=O)(=O)c3ccc(C(F)(F)F)cn3)c2)C(=O)O1` [TIPRANAVIR], the result in data set [7] was inactive. Further, it took 1.2 µM to reach half-maximal inhibition in data set [8] (IC50). In addition, the Activity result in [20] is “Toxic”.

Values taken from ChEMBL document CHEMBL1147053, “HIV protease inhibitors block the zinc metalloproteinase ZMPSTE24 and lead to an accumulation of prelamin A in cells” (Proc Natl Acad Sci U S A, 2007).
